Six compounds from ChEMBL document CHEMBL1795235, “Quercetin diacylglycoside analogues showing dual inhibition of DNA gyrase and topoisomerase IV as novel antibacterial agents” (J Med Chem, 2011) can be followed below.

Structures are written as SMILES. pIC50: −log10 of the molar value. In brackets after ≈: the same amount, converted by molar mass.

The subject of assay [1] is Staphylococcus aureus. The assay can be described thus: Antibacterial activity against methicillin-resistant Staphylococcus aureus OM481 after 24 hrs by microdilution method. Type of assay: functional. The following applies: OM481, 24 h. The gist of the method:
(§1)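 Broth microdilution in Mueller-Hinton broth with 0.85% NaCl, inoculum about 10^5 CFU per 100 μL. Compounds were diluted in water from 25.6 mg/mL stocks to final 2-fold series of 0.062–128 μg/mL. Plates were incubated 24 h at 35 °C. MIC was the lowest concentration at which all triplicate wells were clear, from three independent determinations.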

Assay [2] has as its system Enterococcus. The assay can be described thus: Antibacterial activity against vancomycin resistant Enterococcus NCTC 12201 after 24 hrs by microdilution method. The following applies: NCTC 12201, 24 h. The format is functional. The method in brief: as §1
Another assay has as its system Streptococcus pneumoniae. Briefly: Antibacterial activity against Streptococcus pneumoniae R6 after 24 hrs by microdilution method. The format is functional. The following applies: R6, 24 h. The method in brief:
(§2)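 Broth microdilution in Mueller-Hinton broth with 0.85% NaCl, inoculum about 10^5 CFU per 100 μL. Compounds diluted from 25.6 mg/mL stocks in water to 2-fold series, final 0.062–128 μg/mL. […] Three independent determinations.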

Assay [3] has as its system Staphylococcus aureus. Briefly: Antibacterial activity against methicillin-susceptible Staphylococcus aureus 209P after 24 hrs by microdilution method. The format is functional. The gist of the method:
as §1

The test system of assay [4] is Staphylococcus aureus. The assay can be described thus: Antibacterial activity against methicillin-resistant Staphylococcus aureus OM584 after 24 hrs by microdilution method. The format is functional. Particulars: OM584, 24 h. The method in brief:
as §1

For assay [5], the system named is Enterococcus. Briefly: Antibacterial activity against vancomycin resistant Enterococcus FN-1 after 24 hrs by microdilution method. Type of assay: functional. Particulars: FN-1, 24 h. The method in brief: as §1
A short description of assay [6]: Inhibition of Escherichia coli DNA topoisomerase 4 subunit ParC/DNA topoisomerase 4 subunit ParE-mediated decatenation of kDNA by densitometry. The method in brief: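 Purchased E. coli topoIV kit enzyme, one unit with 200 ng kDNA, 37 °C, 30 min. Buffer: 50 mM HEPES-KOH pH 7.6, 5 mM magnesium acetate, 100 mM potassium glutamate, 10 mM DTT, 1 mM ATP, 40% glycerol. Gel on 1.0% agarose in TAE. IC50 of decatenation from densitometry by interpolation equation, at least three determinations.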

Assay [7] deals with Staphylococcus aureus. Briefly: Antibacterial activity against methicillin-resistant Staphylococcus aureus N315 after 24 hrs by microdilution method. The format is functional. The following applies: N315, 24 h. The method in brief: as §1
Assay [8] can be described thus: Inhibition of Staphylococcus aureus DNA Topoisomerase 4-mediated decatenation of kDNA after 30 mins by densitometry. The gist of the method: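 Purchased S. aureus topoIV, one unit with 200 ng kDNA, 37 °C, 30 min. Products resolved on 1.0% agarose in TAE. IC50 of decatenation from densitometry by interpolation equation, at least three determinations.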
Assay [9] deals with Staphylococcus aureus. Briefly: Antibacterial activity against methicillin-resistant Staphylococcus aureus COL after 24 hrs by microdilution method. The format is functional. The method in brief:
as §1

The subject of assay [10] is Staphylococcus aureus. Briefly: Antibacterial activity against vancomycin-intermediate Staphylococcus aureus Mu50 after 24 hrs by microdilution method. Type of assay: functional. Particulars: Mu50, 24 h. The gist of the method: as §1
The next assay has as its system Pseudomonas aeruginosa. The assay can be described thus: Antibacterial activity against Pseudomonas aeruginosa PAO1 after 24 hrs by microdilution method. Type of assay: functional. Particulars: PAO1, 24 h. The method in brief:
as §2

A short description of assay [11]: Inhibition of Escherichia coli DNA gyrase assessed as inhibition of pBR322 supercoiling by densitometry. The method in brief: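 One unit of E. coli gyrase with 0.5 μg relaxed pBR322 DNA, 37 °C, 30 min. Stopped with sucrose/EDTA dye, run on 1.0% agarose in TAE. IC50 from densitometry via log-interpolation equation.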
For another assay, the system named is Escherichia coli. The assay can be described thus: Antibacterial activity against Escherichia coli K-12 after 24 hrs by microdilution method. The following applies: K-12, 24 h. Type of assay: functional. The gist of the method:
as §2

Consider `O=C(CCc1ccc(O)cc1)O[C@H]1[C@H](Oc2c(-c3ccc(O)c(O)c3)oc3cc(O)cc(O)c3c2=O)O[C@H](CO)[C@@H](O)[C@@H]1OC(=O)CCc1ccc(O)cc1`, for which the minimum inhibitory concentration (MIC) in the assay on Staphylococcus aureus [1] was 2 µg/mL (≈ 2.63 µM); with Enterococcus [2] it was 4 µg/mL (≈ 5.26 µM); against Streptococcus pneumoniae it was 1 µg/mL (≈ 1.31 µM); against Staphylococcus aureus [3], 1 µg/mL (≈ 1.31 µM); with Staphylococcus aureus [4] it was 2 µg/mL (≈ 2.63 µM); with Enterococcus [5], 2 µg/mL (≈ 2.63 µM). The MIC against Staphylococcus aureus [7] was found to be 1 µg/mL (≈ 1.31 µM); with Staphylococcus aureus [9], 4 µg/mL (≈ 5.26 µM); in the assay on Staphylococcus aureus [10], 1 µg/mL (≈ 1.31 µM). Besides, the negative-log IC50 (pIC50) in assay [6] was 4.93; in assay [8], 5.70.
Take `O=C(Cc1ccc(F)cc1)O[C@H]1[C@H](Oc2c(-c3ccc(O)c(O)c3)oc3cc(O)cc(O)c3c2=O)O[C@H](CO)[C@@H](O)[C@@H]1OC(=O)Cc1ccc(F)cc1`: the MIC in the assay with Staphylococcus aureus [1] is 2 µg/mL (≈ 2.72 µM); against Enterococcus [2], 4 µg/mL (≈ 5.43 µM); in the assay on Streptococcus pneumoniae it was 1 µg/mL (≈ 1.36 µM); in the assay on Staphylococcus aureus [3], 1 µg/mL (≈ 1.36 µM); in the assay on Staphylococcus aureus [4], 2 µg/mL (≈ 2.72 µM); in the assay with Enterococcus [5], 2 µg/mL (≈ 2.72 µM). For the same compound, the MIC amounted to 1 µg/mL (≈ 1.36 µM) with Staphylococcus aureus [7], 4 µg/mL (≈ 5.43 µM) in the assay with Staphylococcus aureus [9] and 1 µg/mL (≈ 1.36 µM) in the assay on Staphylococcus aureus [10]. Besides, the pIC50 was 5.00 in [6] and 5.84 in assay [8].
On to `O=C(CCc1ccc(F)cc1)O[C@H]1[C@H](Oc2c(-c3ccc(O)c(O)c3)oc3cc(O)cc(O)c3c2=O)O[C@H](CO)[C@@H](O)[C@@H]1OC(=O)CCc1ccc(F)cc1`, for which the MIC against Staphylococcus aureus [1] was found to be 2 µg/mL (≈ 2.62 µM); against Enterococcus [2], 1 µg/mL (≈ 1.31 µM); against Streptococcus pneumoniae it was 0.5 µg/mL (≈ 0.654 µM); against Staphylococcus aureus [3], 0.25 µg/mL (≈ 0.327 µM); against Staphylococcus aureus [4], 2 µg/mL (≈ 2.62 µM); in the assay on Enterococcus [5], 1 µg/mL (≈ 1.31 µM). Also, the MIC against Staphylococcus aureus [7] is 0.25 µg/mL (≈ 0.327 µM); in the assay with Staphylococcus aureus [9], 1 µg/mL (≈ 1.31 µM); with Staphylococcus aureus [10], 1 µg/mL (≈ 1.31 µM). Also, the pIC50 was 4.98 in assay [6] and 6.16 in [8].
For the compound `O=C(O[C@H]1[C@H](Oc2c(-c3ccc(O)c(O)c3)oc3cc(O)cc(O)c3c2=O)O[C@H](CO)[C@@H](O)[C@@H]1OC(=O)c1ccc(F)cc1)c1ccc(F)cc1`, the MIC worked out at 2 µg/mL (≈ 2.82 µM) with Staphylococcus aureus [1]; 4 µg/mL (≈ 5.65 µM) in the assay on Enterococcus [2]; 1 µg/mL (≈ 1.41 µM) with Streptococcus pneumoniae; 1 µg/mL (≈ 1.41 µM) against Staphylococcus aureus [3]; 2 µg/mL (≈ 2.82 µM) with Staphylococcus aureus [4]; 2 µg/mL (≈ 2.82 µM) against Enterococcus [5]. Further, the MIC against Staphylococcus aureus [7] came out at 1 µg/mL (≈ 1.41 µM); with Staphylococcus aureus [9], 4 µg/mL (≈ 5.65 µM); against Staphylococcus aureus [10], 1 µg/mL (≈ 1.41 µM). Besides, the pIC50 was 4.97 in assay [6] and 5.92 in assay [8].
`CN[C@H](CC(C)C)C(=O)N[C@H]1C(=O)N[C@@H](CC(N)=O)C(=O)N[C@H]2C(=O)N[C@H]3C(=O)N[C@H](C(=O)N[C@H](C(=O)O)c4cc(O)cc(O)c4-c4cc3ccc4O)[C@H](O)c3ccc(c(Cl)c3)Oc3cc2cc(c3O[C@@H]2O[C@H](CO)[C@@H](O)[C@H](O)[C@H]2O[C@H]2C[C@](C)(N)[C@H](O)[C@H](C)O2)Oc2ccc(cc2Cl)[C@H]1O` [VANCOMYCIN]: the MIC against Staphylococcus aureus [1] was 0.25 µg/mL (≈ 0.173 µM); with Enterococcus [2], greater than 128 µg/mL; in the assay with Streptococcus pneumoniae it was 0.25 µg/mL (≈ 0.173 µM); against Staphylococcus aureus [3], 0.25 µg/mL (≈ 0.173 µM); against Staphylococcus aureus [4] it was 0.25 µg/mL (≈ 0.173 µM); with Enterococcus [5] it was greater than 128 µg/mL. In addition, the MIC against Staphylococcus aureus [7] came to 0.25 µg/mL (≈ 0.173 µM); against Staphylococcus aureus [9], 0.25 µg/mL (≈ 0.173 µM); in the assay on Staphylococcus aureus [10], 8 µg/mL (≈ 5.52 µM).
Regarding `CC1O[C@H](Oc2c(-c3ccc(O)cc3)oc3cc(O)cc(O)c3c2=O)[C@@H](OC(=O)/C=C/c2ccc(O)cc2)[C@@H](O)[C@@H]1OC(=O)/C=C/c1ccc(O)cc1` (some centres undefined), the MIC against Staphylococcus aureus [1] is 1 µg/mL (≈ 1.38 µM); against Enterococcus [2] it was 4 µg/mL (≈ 5.52 µM); against Pseudomonas aeruginosa it was greater than 128 µg/mL; against Staphylococcus aureus [3] it was 0.5 µg/mL (≈ 0.69 µM); in the assay on Staphylococcus aureus [4], 2 µg/mL (≈ 2.76 µM); in the assay on Enterococcus [5] it was 8 µg/mL (≈ 11 µM). Further, the figures for the MIC with Staphylococcus aureus [7], against Staphylococcus aureus [9] and against Escherichia coli were 1 µg/mL (≈ 1.38 µM), 1 µg/mL (≈ 1.38 µM) and greater than 128 µg/mL, respectively. In addition, the pIC50 was 5.51 in assay [11] and 5.57 in assay [8].
